According to ChEMBL document CHEMBL1144515, “Synthesis, in vitro evaluation, and SAR studies of a potential antichagasic 1H-pyrazolo[3,4-b]pyridine series” (Bioorg Med Chem, 2007):
≈ marks a conversion by molar mass, not a printed value.

system: Trypanosoma cruzi; assay: Antiparasitic activity against Trypanosoma cruzei Y blood stream trypomastigotes; format: functional, organism-based
Procedure, shortened: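 Mouse infected blood diluted with healthy mouse blood and fetal bovine serum to about 106 trypomastigotes/mL; compounds from DMSO stocks added at final 10, 100, 250, 500 and 1000 µg/mL. Incubated 4 °C, 24 h with constant shaking; untreated and crystal violet-treated controls; triplicate. Trypomastigotes counted, % lysis versus untreated; IC50 taken as 50% activity concentration.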

Row | SMILES | IC50
1 | Cc1nn(-c2ccccc2)c2nc(-c3ccc([N+](=O)[O-])cc3)cc(C(=O)NN)c12 | 533 µg/mL (≈ 1370 µM)
2 | Cc1nn(-c2ccccc2)c2nc(-c3ccc(Cl)cc3)cc(C(=O)NN)c12 | 211 µg/mL (≈ 558 µM)
3 | Cc1nn(-c2ccccc2)c2nc(-c3ccc(C#N)cc3)cc(C(=O)NN)c12 | 341 µg/mL (≈ 926 µM)
4 | CCOc1ccc(-c2cc(C(=O)N/N=C\c3ccc(F)cc3)c3c(C)nn(-c4ccccc4)c3n2)cc1 | 39.3 µg/mL (≈ 79.6 µM)
5 | CCOc1ccc(-c2cc(C(=O)N/N=C\c3ccc([N+](=O)[O-])cc3)c3c(C)nn(-c4ccccc4)c3n2)cc1 | 1180 µg/mL (≈ 2260 µM)
6 | Cc1nn(-c2ccccc2)c2nc(-c3ccc(Cl)cc3)cc(C(=O)N/N=C\c3ccc(O)cc3)c12 | 71.8 µg/mL (≈ 149 µM)
7 | Cc1nn(-c2ccccc2)c2nc(-c3ccc(C#N)cc3)cc(C(=O)N/N=C\c3ccc([N+](=O)[O-])cc3)c12 | 37.3 µg/mL (≈ 74.4 µM)
8 | Cc1nn(-c2ccccc2)c2nc(-c3ccc(C#N)cc3)cc(C(=O)N/N=C\c3ccc(O)cc3)c12 | 260 µg/mL (≈ 551 µM)
9 | COc1ccc(-c2cc(C(=O)N/N=C\c3ccc(F)cc3)c3c(C)nn(-c4ccccc4)c3n2)cc1 | 1460 µg/mL (≈ 3050 µM)
10 | Cc1nn(-c2ccccc2)c2nc(-c3ccccc3)cc(C(=O)N/N=C\c3ccc([N+](=O)[O-])cc3)c12 | 95.3 µg/mL (≈ 200 µM)
11 | Cc1nn(-c2ccccc2)c2nc(-c3ccccc3)cc(C(=O)N/N=C\c3ccccc3)c12 | 205 µg/mL (≈ 476 µM)

More lines, now with the values ahead:

Row | IC50 | SMILES
12 | 332 µg/mL (≈ 694 µM) | COc1ccc(-c2cc(C(=O)N/N=C\c3ccc(O)cc3)c3c(C)nn(-c4ccccc4)c3n2)cc1
13 | 108 µg/mL (≈ 212 µM) | Cc1nn(-c2ccccc2)c2nc(-c3ccc(Cl)cc3)cc(C(=O)N/N=C\c3ccc([N+](=O)[O-])cc3)c12
14 | 782 µg/mL (≈ 2280 µM) | Cc1nn(-c2ccccc2)c2nc(-c3ccccc3)cc(C(=O)NN)c12
15 | > 1500 µg/mL | COc1ccc(-c2cc(C(=O)N/N=C\c3ccc([N+](=O)[O-])cc3)c3c(C)nn(-c4ccccc4)c3n2)cc1
16 | 378 µg/mL (≈ 797 µM) | Cc1nn(-c2ccccc2)c2nc(-c3ccc(C#N)cc3)cc(C(=O)N/N=C\c3ccc(F)cc3)c12
17 | 1.9 µg/mL (≈ 4.25 µM) | Cc1nn(-c2ccccc2)c2nc(-c3ccccc3)cc(C(=O)N/N=C\c3ccc(O)cc3)c12
18 | 88.9 µg/mL (≈ 198 µM) | Cc1nn(-c2ccccc2)c2nc(-c3ccccc3)cc(C(=O)N/N=C\c3ccc(F)cc3)c12
19 | 170 µg/mL (≈ 345 µM) | CCOc1ccc(-c2cc(C(=O)N/N=C\c3ccc(O)cc3)c3c(C)nn(-c4ccccc4)c3n2)cc1
20 | 439 µg/mL (≈ 1130 µM) | CCOc1ccc(-c2cc(C(=O)NN)c3c(C)nn(-c4ccccc4)c3n2)cc1
21 | 781 µg/mL (≈ 2090 µM) | COc1ccc(-c2cc(C(=O)NN)c3c(C)nn(-c4ccccc4)c3n2)cc1
22 | 197 µg/mL (≈ 407 µM) | Cc1nn(-c2ccccc2)c2nc(-c3ccc(Cl)cc3)cc(C(=O)N/N=C\c3ccc(F)cc3)c12
